Reference: ChEMBL document CHEMBL1144952 (J Med Chem, 2003)

What was measured:
Cannabinoid receptor 1 = Cannabinoid receptor 1 (Homo sapiens, UniProt P21554); assay: Binding affinity of compound against human cannabinoid receptor 1 in chinese hamster ovary cells by using radioligand CP-55940; type: cell-based, CHO
Outline: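 CHO-K1 membranes expressing human CB1; CP55,940 used as radiolabelled tracer (routinely 10 nM). Bound label collected by filtration and measured by scintillation counting.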

Cannabinoid receptor 2 [1] = molecular target: T1, Cannabinoid receptor 2 (Homo sapiens, UniProt P34972); assay: Binding affinity against human cannabinoid receptor 2 in chinese hamster ovary cells using WIN-55212-2 mesylate[57-3H]; type: cell-based, CHO
T1 sequence (P34972 whole entry): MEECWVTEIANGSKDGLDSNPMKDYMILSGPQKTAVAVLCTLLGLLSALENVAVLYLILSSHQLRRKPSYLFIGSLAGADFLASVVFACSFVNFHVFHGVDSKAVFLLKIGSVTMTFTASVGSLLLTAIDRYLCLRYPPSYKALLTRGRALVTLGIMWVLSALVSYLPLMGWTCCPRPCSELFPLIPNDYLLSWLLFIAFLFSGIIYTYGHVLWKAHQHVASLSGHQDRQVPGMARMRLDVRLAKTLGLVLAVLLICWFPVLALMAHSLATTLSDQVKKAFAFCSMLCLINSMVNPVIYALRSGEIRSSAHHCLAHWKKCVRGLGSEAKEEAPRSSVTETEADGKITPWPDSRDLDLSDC

[2] = In vitro inhibitory concentration of compound against TNF-alpha release in human peripheral blood mononuclear cells was determined; type: functional
Outline: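 PBMCs isolated by ficoll from healthy donor blood and plated at 1 × 10^6 cells/mL in RPMI with 10% FBS. Compounds were added for 30 min before stimulation with LPS (25 ng/mL final). After 6 h at 37 °C, supernatant TNF-α was measured by ELISA.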

Cannabinoid receptor 2 [3] = molecular target: T1, Cannabinoid receptor 2; assay: Percent Inhibition of binding at […] against human cannabinoid receptor 2 in chinese hamster ovary cells by using a radioligand WIN-55212-2 mesylate[57-3H]; type: cell-based; conditions: CHO
Mus musculus [4] = assay: Percentage reduction of serum TNF-alpha when dose of 50 mg/kg was administered orally in mice; type: functional; conditions: route oral
Outline: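 Female BALB/c mice, 6–8 weeks old, given compound by gavage in 50% propylene glycol/water 10 min before iv LPS (0.1 mL of 10 μg/mL in PBS). Serum TNF-α was measured by ELISA 60 min after LPS; 8 mice per group, mean ± SD.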

Mus musculus [5] = assay: Effective dose of compound against inhibition of LPS stimulated TNF-alpha release when administered intravenously in mice; type: functional; conditions: iv
Outline: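 Female BALB/c mice, 6–8 weeks old. Compound in 10% propylene glycol/PBS was co-injected iv with LPS (E. coli O111:B4, 10 μg/mL in the dosing solution, 0.1 mL per mouse). Serum was taken 60 min later and TNF-α measured by ELISA; 8 mice per group, mean ± SD.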

Cannabinoid receptor 2 [6] = molecular target: T1, Cannabinoid receptor 2; assay: Percent Inhibition of binding at 100 nM against human cannabinoid receptor 2 in chinese hamster ovary cells by using a radioligand WIN-55212-2 mesylate[57-3H]; type: cell-based; conditions: CHO

Cannabinoid receptor 1, sequence (P21554 whole entry): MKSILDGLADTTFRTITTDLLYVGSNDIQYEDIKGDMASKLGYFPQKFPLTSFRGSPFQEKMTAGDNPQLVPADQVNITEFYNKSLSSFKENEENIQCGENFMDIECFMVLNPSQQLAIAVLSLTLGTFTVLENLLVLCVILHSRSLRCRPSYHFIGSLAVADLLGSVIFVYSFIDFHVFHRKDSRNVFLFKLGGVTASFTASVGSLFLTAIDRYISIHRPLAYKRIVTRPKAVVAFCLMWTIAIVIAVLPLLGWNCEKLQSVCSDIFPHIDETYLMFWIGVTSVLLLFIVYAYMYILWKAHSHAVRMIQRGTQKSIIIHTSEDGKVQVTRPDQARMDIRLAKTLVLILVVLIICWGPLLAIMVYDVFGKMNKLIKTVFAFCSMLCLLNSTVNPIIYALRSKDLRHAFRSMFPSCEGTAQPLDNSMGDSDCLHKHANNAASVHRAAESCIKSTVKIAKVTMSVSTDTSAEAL

For `COc1cccc2c(C(=O)NC3C(C)(C)[C@@H]4CC[C@@]3(C)C4)cn(CCN3CCOCC3)c12` (some centres not stated), which Ki (Cannabinoid receptor 1) is on record?
Its Ki is 245 nM.

And the Ki (Cannabinoid receptor 2 [1])?
The Ki was 11 nM.

What about the IC50 [2] of the same molecule?
The IC50 was 13000 nM.

Which inhibition (Cannabinoid receptor 2 [3]) does the source give for `COc1cccc2c3c(=O)n(C(c4ccccc4)c4ccccn4)ccc3n(CCN3CCOCC3)c12` (configuration not stated) here?
The inhibition was 13%.

Which Ki (Cannabinoid receptor 2 [1]) does the source give for `COc1cccc2c(C(=O)N(Cc3c(F)cccc3Cl)C(C)C)nn(CCN3CCOCC3)c12` here?
The Ki was 69 nM.

And the IC50 [2]?
Its IC50 is 36000 nM.

Which results are given for `COc1ccccc1Cn1ccc2c(c1=O)c1cccc(OC)c1n2CCN1CCOCC1`?
Ki (Cannabinoid receptor 1): 3700 nM; Ki (Cannabinoid receptor 2 [1]): 67 nM; IC50 [2]: 7000 nM

Which results are given for `COc1cccc2c(C(=O)NC3C(C)(C)[C@@H]4CC[C@@]3(C)C4)c(C)n(CCN3CCOCC3)c12` (some centres not stated)?
Ki (Cannabinoid receptor 1): 8 nM; Ki (Cannabinoid receptor 2 [1]): 29 nM; IC50 [2]: 33000 nM

Which results are given for `COc1ccccc1CNC(=O)c1nn(CCN2CCOCC2)c2c(OC)cccc12`?
Ki (Cannabinoid receptor 2 [1]): 77 nM; IC50 [2]: 43000 nM

For `COc1cccc2c(C(=O)NC3C(C)(C)[C@@H]4CC[C@@]3(C)C4)nn(CCN3CCOCC3)c12` (some centres not stated), which Ki (Cannabinoid receptor 1) is on record?
The Ki was 24 nM.

What about the Ki (Cannabinoid receptor 2 [1]) of the same molecule?
Its Ki is 2 nM.

And the IC50 [2]?
The IC50 was 30000 nM.

Which Ki (Cannabinoid receptor 1) does the source give for `COc1cccc2c3c(=O)n([C@@H]4C(C)(C)[C@@H]5CC[C@@]4(C)C5)ccc3n(CCN3CCOCC3)c12` here?
The Ki was 16 nM.

And the Ki (Cannabinoid receptor 2 [1])?
Its Ki is 1 nM.

And the Reduction (Mus musculus [4])?
Its Reduction is 61%.

And the IC50 [2]?
The IC50 was 8000 nM.

And the ED50 (Mus musculus [5])?
Its ED50 is 2 mg/kg.

Which inhibition (Cannabinoid receptor 2 [6]) does the source give for `CCCc1c(C(=O)NC2C(C)(C)[C@@H]3CC[C@@]2(C)C3)c2cccc(OC)c2n1CCN1CCOCC1` (some centres not stated) here?
Its inhibition is 6%.

For `COc1cccc2c(C(=O)NC(c3ccccc3)c3ccccn3)nn(CCN3CCOCC3)c12` (configuration not stated), which Ki (Cannabinoid receptor 1) is on record?
Its Ki is 162 nM.

And the Ki (Cannabinoid receptor 2 [1])?
The Ki was 146 nM.

What about the IC50 [2] of the same molecule?
The IC50 was 20000 nM.

Which Ki (Cannabinoid receptor 2 [1]) does the source give for `CCc1c(C(=O)NC2C(C)(C)[C@@H]3CC[C@@]2(C)C3)c2cccc(OC)c2n1CCN1CCOCC1` (some centres not stated) here?
The Ki was 110 nM.
